The source made the active and inactive calls. No cut-off for these calls is given here.
Experiments:
Nakaseomyces glabratus = assay: Antifungal activity against Candida glabrata ATCC 0001 assessed as inhibition of microbial growth by NCCLS protocol based method; format: functional
Summary of the method: (§1)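 Broth MIC50 determined following NCCLS guidelines in Sabouraud medium, with fungal suspension in 24-well format. Compound tested at 0.0625, 0.125, 0.5, 1, 2, 4, 8 and 16 μg/mL. Plates cultured statically at 35 °C. MIC50 is the lowest concentration giving 50% growth inhibition. Naftifine and fluconazole served as positive controls.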

Candida albicans [1] = assay: Antifungal activity against Candida albicans ATCC 10231 assessed as inhibition of microbial growth by NCCLS protocol based method; format: functional; summary of the method: as §1
Pichia kudriavzevii = assay: Antifungal activity against Candida krusei ATCC 6258 assessed as inhibition of microbial growth by NCCLS protocol based method; format: functional; summary of the method: as §1
Aspergillus fumigatus = assay: Antifungal activity against Aspergillus fumigatus KM8001 assessed as inhibition of microbial growth by NCCLS protocol based method; format: functional; summary of the method: as §1
Candida tropicalis = assay: Antifungal activity against Candida tropicalis ATCC 1369 assessed as inhibition of microbial growth by NCCLS protocol based method; format: functional; summary of the method: as §1
Candida albicans [2] = assay: Antifungal activity against Candida albicans ATCC SC5314 assessed as decrease in fungal cell density at 10 nM/mL by polarizing microscopy; format: functional, organism-based; conditions: dose 10.0 nmol/ml
Summary of the method: (§2)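 C. albicans ATCC SC5314 observed by polarizing microscopy over treatment time. Untreated, fluconazole- and naftifine-treated control groups were included. Cell density, dividing cells and cell fracture were assessed, with cell counts taken per field.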

Candida albicans [3] = assay: Antifungal activity against fluconazole-resistant Candida albicans 632 assessed as inhibition of microbial growth by NCCLS protocol based method; format: functional
Candida albicans [4] = assay: Antifungal activity against fluconazole-resistant Candida albicans CaR assessed as inhibition of microbial growth by NCCLS protocol based method; format: functional
Candida albicans [5] = assay: Antifungal activity against fluconazole-resistant Candida albicans 904 assessed as inhibition of microbial growth by NCCLS protocol based method; format: functional
Candida albicans [6] = assay: Antifungal activity against Candida albicans ATCC SC5314 assessed as reduction in cell division at 10 nM/mL by polarizing microscopy; format: functional, organism-based; conditions: dose 10.0 nmol/ml; summary of the method: as §2
Candida albicans [7] = assay: Antifungal activity against fluconazole-resistant Candida albicans 17# assessed as inhibition of microbial growth by NCCLS protocol based method; format: functional
Candida albicans [8] = assay: Antifungal activity against fluconazole-resistant Candida albicans 901 assessed as inhibition of microbial growth by NCCLS protocol based method; format: functional
[9] = Inhibition of Candida albicans ATCC SC5314 SE incubated for 30 mins by spectrophotometric method
Summary of the method: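 Enzymes (SE, CYP51) extracted from C. albicans SC5314 using kits. 50 µg enzyme incubated with varying compound concentrations for 30 min at 37 °C in Tris pH 7.4, KCl, MgCl2, 2 mM NADPH, with squalene or eburicol as substrate. Reaction stopped with acetonitrile and centrifuged. Eburicol consumption (CYP51) read by HPLC. Squalene, after sulfuric acid/formaldehyde derivatization, read at 400 nm (SE). IC50 reported.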

Candida albicans [10] = assay: Antifungal activity against Candida albicans ATCC SC5314 assessed as induction of cell fracture at 10 nM/mL by polarizing microscopy; format: functional, organism-based; conditions: dose 10.0 nmol/ml; summary of the method: as §2

| SMILES | MIC50 (Nakaseomyces glabratus) | MIC50 (Candida albicans [1]) | MIC50 (Pichia kudriavzevii) | MIC50 (Aspergillus fumigatus) | MIC50 (Candida tropicalis) | Activity (Candida albicans [2]) | MIC50 (Candida albicans [3]) | MIC50 (Candida albicans [4]) | MIC50 (Candida albicans [5]) | Activity (Candida albicans [6]) | MIC50 (Candida albicans [7]) | MIC50 (Candida albicans [8]) | IC50 [9] | Activity (Candida albicans [10]) |
| --- | --- | --- | --- | --- | --- | --- | --- | --- | --- | --- | --- | --- | --- | --- |
| Cc1ccc(NC(=O)C(Cn2ccnc2)NC(=O)c2cccc3ccccc23)cc1 (centres undefined) | 0.25 µg/mL | 0.25 µg/mL | 0.5 µg/mL | > 16 µg/mL | 0.5 µg/mL |  |  |  |  |  |  |  |  |  |
| CN(C/C=C/c1ccccc1)Cc1cccc2ccccc12 [NAFTIFINE] | 0.25 µg/mL | 0.5 µg/mL | 2 µg/mL | 8 µg/mL | 0.5 µg/mL | Active | > 16 µg/mL | > 16 µg/mL | > 16 µg/mL | Active | > 16 µg/mL | > 16 µg/mL | 284 nM | Active |
| CC(NC(=O)c1ccc2ccccc2c1)C(=O)NC(Cn1ccnc1)C(=O)c1ccccc1 (centres undefined) | 0.5 µg/mL | 0.25 µg/mL | 0.25 µg/mL | 8 µg/mL | 0.125 µg/mL |  |  |  |  |  |  |  |  |  |
| CN(CC(=O)NCc1ccncc1)C(=O)c1ccc2ccccc2c1 | 2 µg/mL | 0.25 µg/mL | 0.5 µg/mL | 8 µg/mL | 1 µg/mL |  |  |  |  |  |  |  |  |  |
| O=C(NC(Cn1ccnc1)C(=O)NCc1ccccc1)c1ccc2ccccc2c1 (centres undefined) | 1 µg/mL | 0.5 µg/mL | 1 µg/mL | > 16 µg/mL | 0.5 µg/mL |  |  |  |  |  |  |  |  |  |
| CN(CC(=O)Nc1ccncc1)C(=O)c1ccc2ccccc2c1 | 0.5 µg/mL | 0.25 µg/mL | 1 µg/mL | 8 µg/mL | 0.25 µg/mL |  |  |  |  |  |  |  |  |  |
| O=C(CNC(=O)c1ccc2ccccc2c1)NC(Cn1ccnc1)C(=O)c1ccccc1 (centres undefined) | 1 µg/mL | 0.25 µg/mL | 0.5 µg/mL | > 16 µg/mL | 0.25 µg/mL |  |  |  |  |  |  |  |  |  |
